Among the data in ChEMBL document CHEMBL1154576, “Isolation, structure determination, and biological activity of Lyngbyabellin A from the marine cyanobacterium lyngbya majuscula” (J Nat Prod, 2000) are Activity and IC50 values, retold here.

Structures are written as SMILES. Converted amounts (≈) assume the structure as drawn. The source made the active and inactive calls. No cut-off for these calls is given here.

The species entered for one series is Mus musculus. In words: Toxicity in mouse assessed as lethal dose. Type of series: organism-based. The conditions noted are these: in vivo.
Series [1] addresses T1, DNA topoisomerase 1 (Homo sapiens) (UniProt P11387).
T1 sequence (whole entry): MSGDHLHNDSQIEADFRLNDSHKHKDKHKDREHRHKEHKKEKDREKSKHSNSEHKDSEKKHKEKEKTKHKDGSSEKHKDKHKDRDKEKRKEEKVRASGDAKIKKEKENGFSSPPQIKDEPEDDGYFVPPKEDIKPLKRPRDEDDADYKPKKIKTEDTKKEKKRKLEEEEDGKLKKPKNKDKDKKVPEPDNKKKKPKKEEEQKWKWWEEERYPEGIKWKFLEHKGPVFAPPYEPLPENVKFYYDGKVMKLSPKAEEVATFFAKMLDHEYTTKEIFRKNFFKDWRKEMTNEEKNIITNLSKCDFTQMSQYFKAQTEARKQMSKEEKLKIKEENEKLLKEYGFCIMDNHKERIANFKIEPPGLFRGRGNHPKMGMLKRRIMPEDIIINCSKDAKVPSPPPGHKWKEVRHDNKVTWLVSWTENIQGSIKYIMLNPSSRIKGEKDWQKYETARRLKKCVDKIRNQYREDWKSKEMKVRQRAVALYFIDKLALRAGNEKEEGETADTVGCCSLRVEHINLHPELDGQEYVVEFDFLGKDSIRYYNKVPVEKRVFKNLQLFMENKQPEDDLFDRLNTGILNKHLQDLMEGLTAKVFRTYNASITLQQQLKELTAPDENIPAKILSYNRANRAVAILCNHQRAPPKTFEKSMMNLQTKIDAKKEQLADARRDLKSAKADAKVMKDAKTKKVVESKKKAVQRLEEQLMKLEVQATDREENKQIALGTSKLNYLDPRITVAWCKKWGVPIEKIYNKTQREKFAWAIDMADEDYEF
In words: Inhibition of topoisomerase 1 at 10 ug/mL.

Series [2] relates to A10. In words: Disruption of cellular microfilament network in rat A10 cells at 0.01 to 5.0 ug/mL. Type of series: functional, cell-based. A digest of the protocol: (§1)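 A-10 smooth muscle cells grown on glass coverslips in Basal Medium Eagle with 10% fetal calf serum, exposed to a range of concentrations or vehicle for 24 h. Microfilaments stained 45 min with 100 nM TRITC-phalloidin, chromatin stained with DAPI, and cells examined by fluorescence microscopy.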

For a further series, the system named is KB. In words: Cytotoxicity against human KB cells. The series is classed as functional, cell-based.
Series [3] relates to A10. In words: Disruption of cytoskeleton in rat A10 cells assessed as neuron-like gross cellular morphology. Type of series: functional, cell-based. A digest of the protocol:
as §1

In series [4] the target is T1, DNA topoisomerase 1 (Homo sapiens). Put plainly: Inhibition of topoisomerase 1 at 5 ug/mL.
For a further series, the system named is M16. Put plainly: Antitumor activity against mouse M16 cells at 1.2 to 1.5 mg/kg. The series is classed as functional, organism-based. A digest of the protocol: (§2)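 In vivo mice with murine colon adenocarcinoma C38 or mammary adenocarcinoma M16, dosed at sublethal levels of 1.2-1.5 mg/kg.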
For series [5], the system named is A10. In words: Disruption of microtubules in rat A10 cells. The series is classed as functional, cell-based.
The test system of series [6] is A10. In words: Disruption of cytoskeleton in rat A10 cells assessed as cells with two nuclei. Type of series: functional, cell-based. A digest of the protocol:
as §1

Another series relates to LoVo. Put plainly: Cytotoxicity against human LoVo cells. The series is classed as functional, cell-based.
In the next series the test system is MC-38. In words: Antitumor activity against mouse C38 cells at 1.2 to 1.5 mg/kg. The series is classed as functional, organism-based. A digest of the protocol:
as §2

Series [7] has as its system A10. Put plainly: Induction of apoptosis in rat A10 cells assessed as apoptotic bodies at 0.01 ug/mL. The series is classed as functional, cell-based. A digest of the protocol:
as §1

As for `CC[C@H](C)[C@@H]1NC(=O)CNC(=O)c2csc(n2)[C@H](C(C)(C)O)OC(=O)C(C)(C)[C@H](CCCC(C)(Cl)Cl)OC(=O)c2csc1n2` [LYNGBYABELLIN A], the Activity in the series filed under Mus musculus is 2.4 mg/kg. In addition, the outcome (in series [1]; in series [4]; in the series with M16; with A10 [5]; in the series with MC-38) was inactive. Also, the outcome in the series on A10 [2], with A10 [3], in the series on A10 [6] and in the series on A10 [7] was Active. The IC50 is 0.03 µg/mL (≈ 0.0434 µM) in the series on KB and 0.5 µg/mL (≈ 0.723 µM) in the series on LoVo.

The term IC50 denotes the concentration that gives 50% inhibition. Read a low IC50 as greater potency.
